Results taken from ChEMBL document CHEMBL3632466, “Cembranoids from the Gum Resin of Boswellia carterii as Potential Antiulcerative Colitis Agents” (J Nat Prod, 2015).
Active and inactive are the calls of the source. The calls are words filed in the database; no cut-off is given here.

Columns and labels:
[1] = Cytotoxicity against rat IEC-6 cells assessed as cell survival at 10 uM after 72 hrs by MTT assay relative to control; assay type: cell-based; conditions: read-out: Survival
[2] = biological target: T1, X-box-binding protein 1 (Rattus norvegicus) (UniProt Q9R1S4); assay: Transactivation of XBP1 in rat IEC-6 cells at 10 uM after 48 hrs by dual luciferase reporter gene assay relative to con2; assay type: cell-based
T1 sequence (whole entry): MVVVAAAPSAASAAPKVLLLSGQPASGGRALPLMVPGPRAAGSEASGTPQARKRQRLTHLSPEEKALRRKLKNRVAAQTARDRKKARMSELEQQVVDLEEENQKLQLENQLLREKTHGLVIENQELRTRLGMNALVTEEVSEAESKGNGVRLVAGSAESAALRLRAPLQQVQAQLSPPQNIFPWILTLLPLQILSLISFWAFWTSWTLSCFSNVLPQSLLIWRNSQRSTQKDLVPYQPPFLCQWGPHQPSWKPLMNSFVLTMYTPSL
Outline: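 XBP 1 transcriptional activation measured by dual luciferase reporter detection. Con 2 is the pGL3-basic vector control, and activation is expressed as a fold ratio against it. Con 1 serves as background contrast, and 8-oxodihydrocoptisine is the positive control. Compounds are tested at 10 μM.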

Structure (SMILES)	viability at 72 h, 10 µM [1] [%]	Activity [2]	fold change (FC) [2]
C/C1=C\CC[C@@]2(C)O[C@@H]2C[C@]2(C(C)C)CC[C@@](C)(O2)[C@H](O)CC1	87	Active	
C/C1=C\[C@@H](O)C[C@@]2(C)O[C@@H]2C[C@]2(C(C)C)CC[C@@](C)(O2)[C@H](O)CC1=O	87		2.5
C/C1=C\C[C@]2(C(C)C)CC[C@@](C)(O2)[C@@H]2CC[C@@](C)(O2)[C@@H](O)CC1=O (relative stereo)	87	Active	
CC(C)[C@@]12CC[C@@](C)(O1)[C@H](O)CC/C(C=O)=C/CC[C@@]1(C)O[C@@H]1C2	87		1.6
C/C1=C\[C@@H](O)C[C@@]2(C)O[C@@H]2C[C@]2(C(C)C)CC[C@@](C)(O2)[C@H](O)CC1	87	Active	
O=c1c2c3c(ccc2cc2n1CCc1cc4c(cc1-2)OCO4)OCO3			2.2
C/C1=C/C[C@@H](O)[C@@]2(C)CC[C@@](C(C)C)(C[C@@H](O)[C@]3(C)CC[C@H]1O3)O2	87		1.5
C/C1=C\CC[C@@]2(C)O[C@@H]2C[C@]2(C(C)C)CC[C@@](C)(O2)[C@H](O)CC1=O (relative stereo)	87		1.5
CC(C)[C@@]12CC[C@@](C)(O1)[C@@H]1CC[C@@](C)(O1)[C@@H](O)C[C@@H]1O[C@@]1(C)[C@H](O)C2	87	Active	
C/C1=C\CC[C@]2(C)O[C@H]2C[C@]2(C(C)C)CC[C@@](C)(O2)[C@H](O)CC1=O (relative stereo)	87	Active	
